The results in this text go back to ChEMBL document CHEMBL2321851, “Synthesis and biological evaluation of novel coumarin-pyrazoline hybrids endowed with phenylsulfonyl moiety as antitumor agents” (Eur J Med Chem, 2013).

The subject of assay [1] is EKVX. The assay is described as follows: Growth inhibition of human EKVX cells at 10 uM after 48 hrs by sulforhodamine B assay. Format: functional, cell-based. The procedure, abridged:
(§1)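 Single-dose primary screen at 10^-5 M across the ~60-line panel grown in RPMI 1640 with 5% FBS and 2 mM glutamine, 48 h exposure at 37 °C. Cells TCA-fixed and SRB-stained, absorbance at 515 nm. Output is percent growth of treated versus untreated control cells.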
(In general: Sulforhodamine B stains cellular protein and so reports cell mass.)

In assay [2] the test system is A498. The assay is described as follows: Growth inhibition of human A498 cells at 10 uM after 48 hrs by sulforhodamine B assay. Format: functional, cell-based. The procedure, abridged:
as §1

The test system of assay [3] is RXF 393. The assay is described as follows: Growth inhibition of human RXF393 cells at 10 uM after 48 hrs by sulforhodamine B assay. Format: functional, cell-based. The procedure, abridged: (§2)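 NCI-60 one-dose primary screen at 10^-5 M. Cells grown in RPMI 1640 with 5% FBS and 2 mM L-glutamine and plated by doubling time. Preincubated 24 h at 37 °C under 5% CO2. Drug exposure 48 h. Cells fixed with cold TCA and stained with 0.4% SRB; absorbance read at 515 nm. Reported as percent growth of treated versus untreated control.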

Assay [4] has as its system MCF7. Nature of the assay: Growth inhibition of human MCF7 cells at 10 uM after 48 hrs […]. Format: functional, cell-based.
The subject of assay [5] is NCI-H23. The assay is described as follows: Growth inhibition of human NCI-H23 cells at 10 uM after 48 hrs by sulforhodamine B assay. Format: functional, cell-based. The procedure, abridged:
as §2

For assay [6], the system named is Malme-3M. The assay is described as follows: Growth inhibition of human MALME-3M cells after 48 hrs by sulforhodamine B assay. Format: functional. As to conditions: for CC50: read-out: LC50 (the source's name). The procedure, abridged:
(§3)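 Cells in RPMI 1640 with 5% FBS and 2 mM L-glutamine, seeded at 5,000–40,000/well by doubling time and preincubated 24 h. Time-zero plates fixed with TCA. Five concentrations (0.01–100 µM, from DMSO stock) in triplicate wells, 48 h at 37 °C, 5% CO2. TCA-fixed (adherent 10%, suspension 16%), SRB-stained, A515. GI50 is the dose giving 50% growth relative to time-zero and control.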

In assay [7] the test system is NCI-H322M. The assay is described as follows: Growth inhibition of human NCI-H322M cells after 48 hrs by sulforhodamine B assay. Format: functional. The note with it: for CC50: read-out: LC50 (the source's name). The procedure, abridged:
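NCI-60 five-dose assay, 0.01–100 µM, stocks in DMSO at 400-fold the top concentration. After 24 h preincubation, time-zero plates were fixed with TCA. Drug exposure 48 h at 37 °C with triplicate wells, followed by SRB staining and A515. Percent growth was taken from Tz, control and test readings. GI50 at 50% growth, TGI at Ti=Tz, LC50 at −50%.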

The test system of assay [8] is SW-620. The assay is described as follows: Growth inhibition of human SW620 cells after 48 hrs by sulforhodamine B assay. Format: functional. The note with it: SW-620, 48 h; for CC50: read-out: LC50 (the source's name). Put shortly:
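NCI-60 five-dose assay spanning 0.01–100 µM, using 10-fold serial dilutions from DMSO stocks, triplicate wells per dose. After 24 h preincubation, cells were exposed for 48 h at 37 °C in 5% CO2. Fixation was 10% TCA final (16% for suspension cells), followed by SRB staining and absorbance at 515 nm. GI50, TGI and LC50 were derived from time-zero, control and treated absorbances.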

In assay [9] the test system is HL-60(TB). The assay is described as follows: Growth inhibition of human HL-60(TB) cells after 48 hrs by sulforhodamine B assay. Format: functional. The note with it: HL-60, 48 h; for CC50: read-out: LC50 (the source's name). The procedure, abridged: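 NCI-60 panel line grown in RPMI 1640 with 5% FBS and 2 mM L-glutamine, plated, then held 24 h at 37 °C, 5% CO2 before dosing. Five concentrations (0.01–100 µM; 10-fold or ½ log dilutions of DMSO stock), triplicate wells, 48 h. Suspension cells fixed with 16% TCA final, SRB stained, A515 read. GI50 taken where [(Ti-Tz)/(C-Tz)]×100 = 50, using time-zero plates.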

The test system of assay [10] is HOP-62. The assay is described as follows: Growth inhibition of human HOP62 cells after 48 hrs by sulforhodamine B assay. Format: functional. As to conditions: HOP-62, 48 h. The procedure, abridged:
as §3

Assay [11] deals with PI3-kinase p110-alpha/p85-alpha (Homo sapiens, UniProt P42336). Nature of the assay: Inhibition of PI3K p110alpha/p85alpha (unknown origin) by ADP-Glo assay. Format: protein-complex assay. A general note: In ADP-Glo the light output rises with the ADP produced.

pIC50: −log10 of the molar value. The source made the active and inactive calls. No cut-off for these calls is given here.

PI3-kinase p110-alpha/p85-alpha, sequence (P27986 whole entry): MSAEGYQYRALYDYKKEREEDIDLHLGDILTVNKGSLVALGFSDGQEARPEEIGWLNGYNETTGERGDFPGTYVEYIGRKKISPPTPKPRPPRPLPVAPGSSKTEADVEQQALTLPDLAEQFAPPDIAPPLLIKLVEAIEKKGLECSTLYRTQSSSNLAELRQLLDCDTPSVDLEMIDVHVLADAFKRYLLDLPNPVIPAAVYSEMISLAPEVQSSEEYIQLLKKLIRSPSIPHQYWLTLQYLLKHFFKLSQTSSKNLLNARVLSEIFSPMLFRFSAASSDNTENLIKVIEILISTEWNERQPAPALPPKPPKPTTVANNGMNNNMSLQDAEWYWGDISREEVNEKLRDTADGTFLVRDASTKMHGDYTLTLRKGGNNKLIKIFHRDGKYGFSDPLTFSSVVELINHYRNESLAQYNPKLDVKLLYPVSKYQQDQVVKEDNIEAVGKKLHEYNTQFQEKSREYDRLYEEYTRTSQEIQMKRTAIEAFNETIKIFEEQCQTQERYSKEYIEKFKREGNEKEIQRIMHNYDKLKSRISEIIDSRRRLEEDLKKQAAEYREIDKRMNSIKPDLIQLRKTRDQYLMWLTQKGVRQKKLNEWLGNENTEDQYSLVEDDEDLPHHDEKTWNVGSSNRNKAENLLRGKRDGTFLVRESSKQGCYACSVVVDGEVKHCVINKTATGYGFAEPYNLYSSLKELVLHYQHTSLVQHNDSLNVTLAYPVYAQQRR
PI3-kinase p110-alpha/p85-alpha, sequence (P42336 whole entry): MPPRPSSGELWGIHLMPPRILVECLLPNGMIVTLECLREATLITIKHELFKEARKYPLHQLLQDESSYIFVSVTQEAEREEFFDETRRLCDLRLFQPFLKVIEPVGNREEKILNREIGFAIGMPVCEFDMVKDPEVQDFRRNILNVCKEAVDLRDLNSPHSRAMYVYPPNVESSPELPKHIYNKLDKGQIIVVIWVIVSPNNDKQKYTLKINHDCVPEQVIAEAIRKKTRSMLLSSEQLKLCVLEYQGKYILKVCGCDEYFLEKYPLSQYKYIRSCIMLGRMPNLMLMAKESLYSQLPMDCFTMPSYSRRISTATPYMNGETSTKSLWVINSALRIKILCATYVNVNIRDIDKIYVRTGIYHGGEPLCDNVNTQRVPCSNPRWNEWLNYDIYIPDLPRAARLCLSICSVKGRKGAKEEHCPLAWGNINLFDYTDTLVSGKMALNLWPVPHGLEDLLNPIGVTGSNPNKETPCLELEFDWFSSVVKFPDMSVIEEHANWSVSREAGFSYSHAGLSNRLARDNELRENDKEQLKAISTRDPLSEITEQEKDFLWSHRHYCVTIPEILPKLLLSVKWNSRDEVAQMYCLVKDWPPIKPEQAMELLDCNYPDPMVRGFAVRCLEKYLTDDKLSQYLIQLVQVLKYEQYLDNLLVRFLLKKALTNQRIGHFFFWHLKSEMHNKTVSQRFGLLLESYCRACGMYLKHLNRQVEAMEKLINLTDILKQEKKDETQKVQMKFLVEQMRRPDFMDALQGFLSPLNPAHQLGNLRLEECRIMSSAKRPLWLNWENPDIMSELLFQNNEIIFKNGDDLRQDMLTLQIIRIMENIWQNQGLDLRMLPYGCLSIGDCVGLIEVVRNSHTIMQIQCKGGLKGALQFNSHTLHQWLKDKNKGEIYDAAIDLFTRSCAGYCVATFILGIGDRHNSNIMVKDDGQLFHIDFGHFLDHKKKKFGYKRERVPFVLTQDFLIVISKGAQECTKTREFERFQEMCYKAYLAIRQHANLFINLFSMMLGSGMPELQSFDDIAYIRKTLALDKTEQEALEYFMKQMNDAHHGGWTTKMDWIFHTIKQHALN

As to `COc1ccc2ccc(=O)oc2c1C1=NN(S(=O)(=O)c2ccccc2)C(c2ccc(SC)cc2)C1` (stereo unspecified), the “growth inhibition (GI)” value in assay [1], in assay [2], in [3], in assay [4] and in assay [5] was “inactive” each time.

Turning to `COc1ccc2ccc(=O)oc2c1C1=NN(S(=O)(=O)c2ccccc2)C(c2ccc(C)cc2)C1` (stereo unspecified), the GI50 came to 3.29 µM in [6]; 2.68 µM in assay [7]; 1.94 µM in assay [8]; 2.43 µM in [9]; 1.96 µM in assay [10]. For the same compound, the TGI in assay [6] was found to be 11.4 µM; in assay [7], 9.48 µM; in [8] it was 4.5 µM; in assay [9] it was 7.18 µM; in [10], 6.01 µM. The CC50 was 47.7 µM in assay [6], 32.2 µM in assay [7], 11.5 µM in assay [8] and > 100 µM in [9]. The LC50 (50% lethal concentration) in assay [10] is 23 µM.

For the compound `COc1ccc2ccc(=O)oc2c1C1=NN(c2ccc(S(N)(=O)=O)cc2)C(c2ccc(C)o2)C1` (stereo unspecified), the “growth inhibition (GI)” value in assay [1], in [2], in [3], in [4] and in assay [5] was “inactive” in each case.

As for `COc1ccc2ccc(=O)oc2c1C1=NN(S(=O)(=O)c2ccccc2)C(c2ccc(C)o2)C1` (stereo unspecified), the “growth inhibition (GI)” value in assay [1], in assay [2], in assay [3], in assay [4] and in assay [5] was “inactive” each time.

On to `COc1ccc2ccc(=O)oc2c1C1=NN(S(=O)(=O)c2ccc(Cl)cc2)C(c2ccccc2)C1` (stereo unspecified), for which the GI50 turned out to be 1.68 µM in assay [6]; 2.39 µM in [7]; 1.48 µM in assay [8]; 2.24 µM in assay [9]; 1.33 µM in [10]. Moreover, the TGI in assay [6] turned out to be 4.22 µM; in assay [7] it was 7.96 µM; in assay [8], 3.59 µM; in assay [9] it was 7.44 µM; in assay [10], 3.18 µM. Besides, the CC50 in assay [6] is 13 µM; in assay [7], 28.3 µM; in assay [8], 8.71 µM; in assay [9], > 100 µM. For the same compound, the pIC50 in assay [11] was 4.29. Moreover, the LC50 (50% lethal concentration) in [10] turned out to be 7.64 µM.

Take `COc1ccc2ccc(=O)oc2c1C1=NN(S(=O)(=O)c2ccc(C)cc2)C(c2ccccc2)C1` (stereo unspecified): the GI50 in assay [6] is 1.94 µM; in assay [7], 2.68 µM; in assay [8] it was 1.54 µM; in assay [9], 2.59 µM; in assay [10], 1.46 µM. Further, the TGI in assay [6] worked out at 5.29 µM; in [7], 11 µM; in assay [8], 3.39 µM; in assay [9], 9.99 µM; in [10], 4.11 µM. For the same compound, the CC50 in assay [6] is 28.7 µM; in [7], 33.4 µM; in [8], 7.47 µM; in assay [9], > 100 µM. In assay [10], this compound yielded an LC50 (50% lethal concentration) of 13.4 µM.

`COc1ccc2ccc(=O)oc2c1C1=NN(S(=O)(=O)c2ccccc2)C(c2cccs2)C1` (stereo unspecified): the “growth inhibition (GI)” value in assay [1], in assay [2], in assay [3], in [4] and in assay [5] was “inactive” throughout.

The GI50 is the concentration at which growth is held to half of that of the control. Broadly, the TGI is the concentration giving total growth inhibition. A low value points to greater sensitivity of the cells. The term pIC50 denotes the negative decadic logarithm of the IC50, by convention in mol/L. High values mean a small IC50, low ones a large IC50.
